Measured values from ChEMBL document CHEMBL1782023, “Spirocyclic lignans from Guaiacum (Zygophyllaceae) induce apoptosis in human breast cancer cell lines” (J Nat Prod, 2011).
The source made the active and inactive calls. The rule behind the calls is not given here.

What was measured:
[1] = tested on: MDA-MB-231; experiment: Cell cycle arrest in human MDA-MB-231 cells assessed as decrease in cells in S phase after 24 hrs using annexin V/propidium iodide staining by flow cytometry; type: functional, cell-based
Summary of the method: (§1)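 Cells cultured in RPMI 1640 with 10% heat-inactivated FCS, 37 °C, 5% CO2. After 24 h of growth, cells were treated with test samples dissolved in DMSO for a further 24 h. Cell cycle distribution was measured by FACS with annexin V/propidium iodide double staining. For DNA content, singlet events were gated and 10 000-20 000 events were acquired. Read-out: percentage of cells in S phase and in sub-G0 phase.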

[2] = tested on: MDA-MB-231; experiment: Cell cycle arrest in human MDA-MB-231 cells assessed as increase of cells in sub-G0 phase after 24 hrs using annexin V/propidium iodide staining by flow cytometry; type: functional, cell-based; summary of the method: as §1
[3] = tested on: MDA-MB-231; experiment: Induction of apoptosis in human MDA-MB-231 cells assessed as condensation of nucleus at 1.2 to 30 ug/ml using Hoechst 33342/propidium iodide staining […]; type: functional, cell-based; settings: TDE = time-dependent effect
[4] = tested on: MDA-MB-231; experiment: Cytotoxicity against human MDA-MB-231 cells after 48 hrs by Alamar blue assay; type: functional, cell-based; settings: MDA-MB-231, 48 h
Summary of the method: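 Cells were seeded at 5000 per well and grown for 24 h. Samples were then added from DMSO solution, with 0.1% DMSO as vehicle control. After 48 h incubation, viability was read from Alamar blue colour spectrophotometrically at 540 nm.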

[5] = tested on: MDA-MB-231; experiment: Induction of apoptosis in human MDA-MB-231 cells assessed as condensation of nucleus after 24 hrs using Hoechst 33342/propidium iodide staining […]; type: functional, cell-based
[6] = tested on: MDA-MB-231; experiment: Induction of apoptosis in human MDA-MB-231 cells assessed as chromatin segregation after 24 hrs using Hoechst 33342/propidium iodide staining […]; type: functional, cell-based
[7] = tested on: MDA-MB-231; experiment: Induction of apoptosis in human MDA-MB-231 cells assessed as condensation of cytoplasm after 24 hrs using Hoechst 33342/propidium iodide staining by FACS analysis; type: functional, cell-based
[8] = tested on: MDA-MB-231; experiment: Induction of apoptosis in human MDA-MB-231 cells assessed as chromatin segregation at 1.2 to 30 ug/ml using Hoechst 33342/propidium iodide staining […]; type: functional, cell-based; settings: TDE = time-dependent effect
[9] = tested on: MDA-MB-231; experiment: Induction of apoptosis in human MDA-MB-231 cells assessed as loss of membrane […] after 24 hrs using Hoechst 33342/propidium iodide staining by FACS analysis; type: functional, cell-based
[10] = tested on: MDA-MB-231; experiment: Induction of apoptosis in human MDA-MB-231 cells assessed as chromatin condensation at 1.2 to 30 ug/ml using Hoechst 33342/propidium iodide staining […]; type: functional, cell-based; settings: TDE = time-dependent effect
[11] = tested on: MDA-MB-231; experiment: Cell cycle arrest in human MDA-MB-231 cells assessed as decrease in cells in S phase at 30 ug/ml after 24 hrs using annexin V/propidium iodide staining by flow cytometry (reference value: 13%); type: functional; design: scale not given: the % may be the effect or the level left; summary of the method: as §1
[12] = tested on: MDA-MB-231; experiment: Induction of apoptosis in human MDA-MB-231 cells assessed as chromatin condensation after 24 hrs using Hoechst 33342/propidium iodide staining […]; type: functional, cell-based
[13] = tested on: MDA-MB-231; experiment: Induction of apoptosis in human MDA-MB-231 cells assessed as loss of membrane […] at 1.2 to 30 ug/ml using Hoechst 33342/propidium iodide staining by FACS analysis; type: functional, cell-based; settings: TDE = time-dependent effect
[14] = tested on: MDA-MB-231; experiment: Induction of apoptosis in human MDA-MB-231 cells assessed as condensation of cytoplasm at 1.2 to 30 ug/ml […]; type: functional, cell-based; settings: TDE = time-dependent effect

Row | Structure (SMILES) | Activity [1] | Activity [2] | IC50 [4] [µM] | Activity [11] [%] | also measured
1 | CC[C@@]1(O)C(=O)OCc2c1cc1n(c2=O)Cc2cc3ccccc3nc2-1 | Dose-dependent effect | Active |  |  | 
2 | C=C1[C@@H](c2ccc(O)c(OC)c2)O[C@@H](c2ccc(O)c(OC)c2)[C@@]12CCC1=C(C2)[C@@H](c2ccc(O)c(OC)c2)O[C@H]1c1ccc(O)c(OC)c1 [RAMONANIN A] | Dose-dependent effect | Active | 18 | <4 | Activity [3]: tde; Activity [5]: Dose-dependent effect; Activity [6]: Dose-dependent effect; Activity [7]: Dose-dependent effect; Activity [8]: tde; Activity [9]: Dose-dependent effect; Activity [10]: tde; Activity [12]: Dose-dependent effect; Activity [13]: tde; Activity [14]: tde
3 | C=C1[C@H](c2ccc(O)c(OC)c2)O[C@H](c2ccc(O)c(OC)c2)[C@@]12CCC1=C(C2)[C@@H](c2ccc(O)c(OC)c2)O[C@H]1c1ccc(O)c(OC)c1 [RAMONANIN B] | Dose-dependent effect | Active | 18 | <4 | 
4 | C=C1[C@@H](c2ccc(O)c(OC)c2)O[C@@H](c2ccc(O)c(OC)c2)[C@@]12CCC1=C(C2)[C@H](c2ccc(O)c(OC)c2)O[C@@H]1c1ccc(O)c(OC)c1 [RAMONANIN C] |  |  | 18 |  | 
5 | C=C1[C@@H](c2ccc(O)c(OC)c2)O[C@@H](c2ccc(O)c(OC)c2)[C@@]12CCC1=C(C2)[C@@H](c2ccc(O)c(OC)c2)O[C@@H]1c1ccc(O)c(OC)c1 [RAMONANIN D] |  |  | 18 |  | 
